Measurements as given in ChEMBL document CHEMBL1124220 (J Med Chem, 1988).
Non-standard residues stand in square brackets, D forms with d. Residues, ends and D or L forms follow the SMILES beside them. 3Thi = N[C@@H](Cc1ccsc1)C(=O)O; Aib = CC(C)(N)C(=O)O; Sar = CNCC(=O)O

These molecules were tested on Rattus norvegicus (assay: In vivo agonist angiotensin II like activity was measured in rat blood pressure assay).
Format: functional
Design: concentration or dose not given beside the values
Summary of the method: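 Rat blood pressure in vivo. Residual AII-like activity read as the pressor rise (mmHg) after a 1-μg intravenous bolus of compound. Mean of at least five tests with standard error.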

SMILES	Activity
CC[C@H](C)[C@H](NC(=O)[C@H](Cc1ccc(O)cc1)NC(=O)[C@@H](NC(=O)[C@@H](C)N)C(C)C)C(=O)N[C@@H](Cc1c[nH]cn1)C(=O)N1CCC[C@H]1C(=O)N[C@@H](Cc1ccccc1)C(=O)O	48%
CC[C@H](C)[C@H](NC(=O)[C@H](Cc1ccc(O)cc1)NC(=O)[C@@H](NC(=O)[C@@H](N)CCCCN)C(C)C)C(=O)N[C@@H](Cc1c[nH]cn1)C(=O)N1CCC[C@H]1C(=O)N[C@@H](Cc1ccccc1)C(=O)O	3%
CC[C@H](C)[C@H](NC(=O)[C@H](Cc1ccc(O)cc1)NC(=O)[C@@H](NC(=O)[C@H](CCCN=C(N)N)NC(=O)[C@@H](N)CC(=O)O)C(C)C)C(=O)N[C@@H](Cc1ccccc1)C(=O)N1CCC[C@H]1C(=O)N[C@@H](Cc1ccccc1)C(=O)O (H-DRVYIFPF-OH)	5.1%
CC[C@H](C)[C@H](NC(=O)[C@H](Cc1ccc(O)cc1)NC(=O)[C@@H](NC(=O)[C@H](CCCN=C(N)N)NC(=O)[C@@H](N)CC(=O)O)C(C)C)C(=O)N[C@@H](Cc1ccsc1)C(=O)N1CCC[C@H]1C(=O)N[C@@H](Cc1ccccc1)C(=O)O (H-DRVYI[3Thi]PF-OH)	19.3%
CC[C@H](C)[C@H](NC(=O)[C@H](Cc1ccc(O)cc1)NC(=O)[C@@H](NC(=O)[C@H](CCCN=C(N)N)NC(=O)[C@@H](N)CC(=O)O)C(C)C)C(=O)N[C@@H](Cc1cncn1C)C(=O)N1CCC[C@H]1C(=O)N[C@@H](Cc1ccccc1)C(=O)O	0.05%
CC[C@H](C)[C@H](NC(=O)[C@H](Cc1ccc(O)cc1)NC(=O)[C@@H](NC(=O)[C@H](N)CCCN)C(C)C)C(=O)N[C@@H](Cc1c[nH]cn1)C(=O)N1CCC[C@H]1C(=O)N[C@@H](Cc1ccccc1)C(=O)O	23%
CC[C@H](C)[C@H](NC(=O)[C@H](Cc1ccc(O)cc1)NC(=O)[C@@H](NC(=O)[C@H](N)CCCCN)C(C)C)C(=O)N[C@@H](Cc1c[nH]cn1)C(=O)N1CCC[C@H]1C(=O)N[C@@H](Cc1ccccc1)C(=O)O	23%

Species: Oryctolagus cuniculus
Assay: In vitro agonist angiotensin II like activity was measured in the rabbit aorta strip assay
Format: functional
Summary of the method: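 Isolated rabbit aortic strips in vitro. Agonist (AII-like) activity expressed as percent of the activity of AII.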

SMILES	Activity
CC[C@H](C)[C@H](NC(=O)[C@H](Cc1ccc(O)cc1)NC(=O)[C@@H](NC(=O)[C@H](CCCN=C(N)N)NC(=O)CNC)C(C)C)C(=O)N[C@@H](Cc1c[nH]cn1)C(=O)N1CCC[C@H]1C(=O)N[C@H](C(=O)O)[C@@H](C)O (H-[Sar]RVYIHPT-OH)	0.6%
CC[C@H](C)[C@H](NC(=O)[C@@H]1CCCN1C(=O)[C@@H](Cc1c[nH]cn1)NC(=O)[C@@H](NC(=O)[C@H](Cc1ccc(O)cc1)NC(=O)[C@@H](NC(=O)[C@H](CCCN=C(N)N)NC(=O)CNC)C(C)C)[C@@H](C)CC)C(=O)O	0%
CC[C@H](C)[C@H](NC(=O)[C@@H]1CCCN1C(=O)[C@H](CCCCN)NC(=O)[C@@H](NC(=O)[C@H](Cc1ccc(O)cc1)NC(=O)[C@@H](NC(=O)[C@H](CCCN=C(N)N)NC(=O)CNC)C(C)C)[C@@H](C)CC)C(=O)O (H-[Sar]RVYIKPI-OH)	0%
CC[C@H](C)[C@H](NC(=O)[C@H](Cc1ccc(O)cc1)NC(=O)[C@@H](NC(=O)CN(C)C(=O)CNC)C(C)C)C(=O)N[C@@H](Cc1c[nH]cn1)C(=O)N1CCC[C@H]1C(=O)N[C@H](C(=O)O)[C@@H](C)O (H-[Sar][Sar]VYIHPT-OH)	0%
CC[C@H](C)[C@H](NC(=O)[C@@H]1CCCN1C(=O)[C@H](Cc1c[nH]cn1)NC(=O)[C@@H](NC(=O)[C@H](Cc1ccc(O)cc1)NC(=O)[C@@H](NC(=O)[C@H](C)N)C(C)C)[C@@H](C)CC)C(=O)O	0%
CC[C@H](C)[C@H](NC(=O)[C@H](Cc1ccc(O)cc1)NC(=O)[C@@H](NC(=O)[C@H](CCCN=C(N)N)NC(=O)CNC)C(C)C)C(=O)N[C@@H](CC(=O)O)C(=O)N1CCC[C@H]1C(=O)N[C@H](C(=O)O)[C@@H](C)O (H-[Sar]RVYIDPT-OH)	0%
CC[C@H](C)[C@H](NC(=O)[C@@H]1CCCN1C(=O)[C@H](Cc1c[nH]cn1)NC(=O)[C@@H](NC(=O)[C@H](Cc1ccc(O)cc1)NC(=O)[C@@H](NC(=O)C(C)(C)N)C(C)C)[C@@H](C)CC)C(=O)O (H-[Aib]VYIHPI-OH)	0%
